Results taken from paper PMC10616755 (RSC Advances, 2023).
Where two headings read alike, the source gives them in different places.

How the values were obtained:
HCT-116 [1] = experiment: MTT cytotoxicity assay, HCT-116; assay type: cell-based, human; conditions: for SI (HCT-116): selectivity index WI-38 vs HCT-116; for Cytotoxicity grade HCT-116: grade in words in text
Summary of the method: (§1)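 MTT viability assay on human HCT-116 and MCF-7 lines. Each test compound was run at 100, 50, 25, 12.5, 6.25, 3.125 and 1.56 μM, with IC50 determined per cell line.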

MCF-7 [2] = experiment: MTT cytotoxicity assay, MCF-7; assay type: cell-based, human; conditions: for SI (MCF-7): selectivity index WI-38 vs MCF-7; for Cytotoxicity grade MCF-7: grade in words in text
Summary of the method: as §1

VEGFR-2 = VEGFR-2 (Homo sapiens, UniProt P35968); experiment: VEGFR-2; assay type: biochemical; conditions: VEGFR-2 inhibitory activity IC50
[3] = MTT cytotoxicity on normal lung fibroblast; assay type: cell-based, human; conditions: human, WI-38 normal lung fibroblast cells
WI-38 = experiment: MTT cytotoxicity on normal lung fibroblast; assay type: cell-based, human; conditions: read-out: Cytotoxicity on WI-38 IC50; normal cell line, MTT assay
HCT-116 [4] = conditions: read-out: Cytotoxic activity IC50 HCT-116, cited from earlier work
MCF-7 [5] = conditions: read-out: Cytotoxic activity IC50 MCF-7, cited from earlier work
BAX = BAX level; assay type: cell-based; conditions: control = 1
BCL2 = BCL2 level; assay type: cell-based; conditions: control = 1
p53 = experiment: Active p53 level; assay type: cell-based, human
caspase-3 = experiment: Active caspase-3 level; assay type: cell-based, human
[6] = Homo sapiens, HCT-116, read-out: Cytotoxic activity IC50 HCT-116
[7] = Homo sapiens, MCF7, read-out: Cytotoxic activity IC50 MCF-7
[8] = read-out: Cytotoxic activity IC50 HCT-116, MTT assay
[9] = read-out: Cytotoxic activity IC50 MCF-7, MTT assay
[10] = sorafenib reference value ref 36
[11] = sunitinib reference value ref 34,35

VEGFR-2, sequence (P35968 20-1356): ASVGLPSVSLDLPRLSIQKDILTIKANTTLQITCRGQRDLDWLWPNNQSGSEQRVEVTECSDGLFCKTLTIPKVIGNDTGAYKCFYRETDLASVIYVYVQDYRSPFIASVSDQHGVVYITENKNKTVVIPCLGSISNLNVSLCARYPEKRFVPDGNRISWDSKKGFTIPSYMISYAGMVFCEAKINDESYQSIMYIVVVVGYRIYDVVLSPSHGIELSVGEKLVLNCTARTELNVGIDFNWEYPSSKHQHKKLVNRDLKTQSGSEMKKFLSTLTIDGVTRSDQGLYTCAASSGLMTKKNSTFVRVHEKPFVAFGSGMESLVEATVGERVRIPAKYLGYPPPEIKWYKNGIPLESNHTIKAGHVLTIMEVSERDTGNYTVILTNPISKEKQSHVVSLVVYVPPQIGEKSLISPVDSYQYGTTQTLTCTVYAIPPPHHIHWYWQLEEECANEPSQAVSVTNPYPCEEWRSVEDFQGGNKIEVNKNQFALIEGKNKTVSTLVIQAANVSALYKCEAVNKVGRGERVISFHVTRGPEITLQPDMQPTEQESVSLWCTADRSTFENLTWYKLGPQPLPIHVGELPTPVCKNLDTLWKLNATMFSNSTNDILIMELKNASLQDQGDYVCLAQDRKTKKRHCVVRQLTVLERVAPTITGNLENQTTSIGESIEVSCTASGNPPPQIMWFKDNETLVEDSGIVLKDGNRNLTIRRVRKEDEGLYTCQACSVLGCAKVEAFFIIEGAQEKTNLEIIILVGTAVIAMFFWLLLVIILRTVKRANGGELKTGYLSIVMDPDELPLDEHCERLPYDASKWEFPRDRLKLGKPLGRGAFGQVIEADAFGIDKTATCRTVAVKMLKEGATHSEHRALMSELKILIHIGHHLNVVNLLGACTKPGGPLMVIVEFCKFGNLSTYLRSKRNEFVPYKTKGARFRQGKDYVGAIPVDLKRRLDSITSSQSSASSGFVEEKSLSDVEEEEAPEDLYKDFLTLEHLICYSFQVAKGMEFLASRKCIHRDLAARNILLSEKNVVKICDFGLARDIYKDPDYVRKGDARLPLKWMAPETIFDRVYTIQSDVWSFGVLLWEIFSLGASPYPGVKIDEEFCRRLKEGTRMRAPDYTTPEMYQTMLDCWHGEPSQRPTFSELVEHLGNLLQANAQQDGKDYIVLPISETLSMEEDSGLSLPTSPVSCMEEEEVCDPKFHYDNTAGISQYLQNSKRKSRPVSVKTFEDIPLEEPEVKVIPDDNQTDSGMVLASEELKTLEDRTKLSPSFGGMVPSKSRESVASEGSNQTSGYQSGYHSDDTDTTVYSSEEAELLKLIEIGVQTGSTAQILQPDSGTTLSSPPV

Cc1cccc(NC(=O)CCc2nc3cc(Cl)ccc3[nH]c2=O)c1 [Compound 12, 3-(6-Chloro-1,2-dihydro-2-oxoquinoxalin-3-yl)-N-m-tolylpropanamide]
IC50 (HCT-116 [1]; [6]): 28.4 ± 2.2 µM
IC50 (MCF-7 [2]; [7]): 24.6 ± 1.9 µM

2-(2-(3-(6-Chloro-3-oxo-3,4-dihydroquinoxalin-2-yl)propanoyl)hydrazine-1-carbonyl) benzoic acid [Compound 21]
IC50 (HCT-116 [1]; [8]): 48.2 ± 2.7 µM
IC50 (MCF-7 [2]; [9]): 41.5 ± 2.5 µM

O=C(CCc1nc2cc(Cl)ccc2[nH]c1=O)Nc1ccccc1O [Compound 9, 3-(6-Chloro-1,2-dihydro-2-oxoquinoxalin-3-yl)-N-(2-hydroxyphenyl)propanamide]
IC50 (VEGFR-2): 131 nM
IC50 [3]: 86.1 ± 4.1 µM
IC50 (HCT-116 [1]; [6]): 7.19 ± 0.7 µM
SI (HCT-116) (HCT-116 [1]): 11.98
IC50 (MCF-7 [2]; [7]): 6.92 ± 0.5 µM
SI (MCF-7) (MCF-7 [2]): 12.44

Cc1ccc(NC(=O)CCc2nc3cc(Cl)ccc3[nH]c2=O)cc1 [Compound 11, 3-(6-Chloro-1,2-dihydro-2-oxoquinoxalin-3-yl)-N-p-tolylpropanamide]
IC50 (HCT-116 [1]; [6]): 61.4 ± 3.4 µM
IC50 (MCF-7 [2]; [7]): 54 ± 3.1 µM

2,4-Dichloro-N′-(3-(6-chloro-3-oxo-3,4-dihydroquinoxalin-2-yl)-propanoyl) benzohydrazide [Compound 19]
IC50 (WI-38): 71.6 ± 2.8 µM
Cytotoxicity grade HCT-116 (HCT-116 [1]): very strong (1–10 (very strong))
IC50 (HCT-116 [1]; [8]): 6.18 ± 2.1 µM
SI (HCT-116) (HCT-116 [1]): 11.58
Cytotoxicity grade MCF-7 (MCF-7 [2]): very strong (1–10 (very strong))
IC50 (MCF-7 [2]; [9]): 5.11 ± 0.8 µM
SI (MCF-7) (MCF-7 [2]): 14.01

Cc1ccccc1NC(=O)CCc1nc2cc(Cl)ccc2[nH]c1=O [Compound 13, 3-(6-Chloro-1,2-dihydro-2-oxoquinoxalin-3-yl)-N-o-tolylpropanamide]
IC50 (HCT-116 [1]; [6]): 22.2 ± 1.9 µM
IC50 (MCF-7 [2]; [7]): 18.9 ± 1.4 µM

CNC(=O)c1cc(Oc2ccc(NC(=O)Nc3ccc(Cl)c(C(F)(F)F)c3)cc2)ccn1 [Sorafenib]
IC50 (HCT-116 [4]; [10]): 18.6 ± 1.9 µM
IC50 (MCF-7 [5]; [10]): 16 ± 3.6 µM

CN[C@@H]1C[C@H]2O[C@@](C)([C@@H]1OC)n1c3ccccc3c3c4c(c5c6ccccc6n2c5c31)C(=O)NC4 [Staurosporine]
BAX fold change (BAX): 7.5517 fold change
BAX fold change (BAX; listed as staurosporine): 7.55 fold change
BCL2 fold change (BCL2): 0.3248 fold change
BCL2 fold change (BCL2; listed as staurosporine): 0.33 fold change

COc1cccc2c1C(=O)c1c(O)c3c(c(O)c1C2=O)C[C@@](O)(C(=O)CO)C[C@@H]3O[C@H]1C[C@H](N)[C@H](O)[C@H](C)O1 [DOX, Doxorubicin, reference compound]
IC50 [3]: 6.72 ± 0.5 µM
IC50 (HCT-116 [1]; [6]): 9.27 ± 0.3 µM
SI (HCT-116) (HCT-116 [1]): 0.72
IC50 (MCF-7 [2]; [7]): 7.43 ± 0.2 µM
SI (MCF-7) (MCF-7 [2]): 0.9

CCN(CC)CCNC(=O)c1c(C)[nH]c(/C=C2\C(=O)Nc3ccc(F)cc32)c1C [Sunitinib]
p53 (p53; MCF-7 cells, control 22.19 ± 8.39): 278.34 ± 5.27 pg/mL
p53 Fld (p53; vs control): 12.543 fold
IC50 (HCT-116 [4]; [11]): 3.42 ± 0.5 µM
IC50 (MCF-7 [5]; [11]): 4.77 ± 0.2 µM
Caspase 3 (caspase-3; MCF-7 cells, control 47.88 ± 13.15): 384.53 ± 8.40 pg/mL
Caspase 3 Fld (caspase-3; vs control): 8.031 fold

O=C(CCc1nc2cc(Cl)ccc2[nH]c1=O)Nc1ccccc1 [Compound 5, 3-(6-Chloro-1,2-dihydro-2-oxoquinoxalin-3-yl)-N-phenylpropanamide]
IC50 (HCT-116 [1]; [6]): 45.5 ± 2.7 µM
Cytotoxicity grade HCT-116 (HCT-116 [1]): moderate (21–50 (moderate))
IC50 (MCF-7 [2]; [7]): 39 ± 2.4 µM
Cytotoxicity grade MCF-7 (MCF-7 [2]): moderate (21–50 (moderate))

4-(3-(6-Chloro-1,2-dihydro-2-oxoquinoxalin-3-yl)propaneamido)-4-oxobutanoic acid [Compound 20]
IC50 (WI-38): 93 ± 2.2 µM
IC50 (HCT-116 [1]; [8]): 26.4 ± 3.8 µM
SI (HCT-116) (HCT-116 [1]): 3.52
IC50 (MCF-7 [2]; [9]): 10.2 ± 3.3 µM
SI (MCF-7) (MCF-7 [2]): 9.15

O=C(CCc1nc2cc(Cl)ccc2[nH]c1=O)Nc1ccc(C(=O)O)cc1 [Compound 16, 4-(3-(6-Chloro-1,2-dihydro-2-oxoquinoxalin-3-yl)propanamido)benzoic acid]
IC50 (HCT-116 [1]; [6]): 75.1 ± 3.6 µM
Cytotoxicity grade HCT-116 (HCT-116 [1]): weak (51–100 (weak))
IC50 (MCF-7 [2]; [7]): 67.2 ± 3.5 µM
Cytotoxicity grade MCF-7 (MCF-7 [2]): weak (51–100 (weak))
